The values below come from article PMC8688139 (Journal of medicinal chemistry, 2019).

The nature of one data set: Cytotoxicity assay. The class given is cell-based, murine. The following applies: mouse, 3T3-L1 cells.
The target in a further data set is Human 11β-HSD1 (Homo sapiens, UniProt P28845, C272S). The data set is described as follows: Biochemical assay of 11β-HSD1. The conditions noted are these: 11β-HSD1 Ki.
A further data set in a line: Solubility. The class given is physicochemical.
The next data set relates to 3T3-L1 preadipocytes. The data set is described as follows: Preadipocyte differentiation assay. The class given is cell-based, murine. The procedure, abridged: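 3T3-L1 cells (passages 1–16) seeded at 2.5 × 10^5/well on 0.1% gelatin. Day 0, 24 h after near-confluence: switched to induction DMEM (high glucose, 10% FBS, 0.5 mM IBMX). After 48 h: DMEM + 10% FBS + 10 µg/mL insulin. Negative control kept in non-differentiating medium; positive control differentiating medium + DMSO. Test compound 50–100 µM; run to day 7–10. Oil Red O stained; extracted dye read at 462 nm.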

Data set [1] relates to 3T3-L1 adipogenesis gene transcripts. In words: qRT-PCR gene expression during 3T3-L1 adipogenesis. Format: cell-based, murine. Summed up: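 Steady-state transcript levels measured by qRT-PCR in 3T3-L1 cells going through the induction/insulin differentiation protocol, on days 0, 1, 2 and 7. Treated cells compared with differentiating-medium and non-differentiating-medium controls.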
For orientation: In qPCR the cycle at which signal appears reflects the starting amount.

For a further data set, the system named is 3T3-L1 cells. In words: Mitochondria evaluation by confocal microscopy. Format: cell-based, murine. The following applies: 3T3-L1 adipogenesis assay, day 7, CA 50 μM. The procedure, abridged: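 3T3-L1 cells put through the adipogenesis protocol in 8-well chambers, test compound 50 µM. On day 7, live cells stained with MitoTracker Deep Red (50 nM final) and Hoechst 33342, PBS-washed, and imaged by spinning-disk confocal at 63×. Mean mitochondrial tracker intensity quantified.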

For data set [2], the system named is Normal mouse fibroblast (ATCC: CRL-2907). The data set is described as follows: Nascent. The following applies: CA 50 μM, 2 h. The class given is cell-based. The procedure, abridged:
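Mouse embryonic fibroblasts (CRL-2907) seeded at 2 × 10^4/well on 1% gelatin-coated slides and cultured 12 h at 37 °C in phenol red–free IMDM with 10% FBS. Test compound (50 µM) or DMSO given 2 h before click labelling with an alkyne o-propargyl-puromycin probe. Cycloheximide (20 nM, 30 min prior) served as positive control. Confocal imaging at 20×; whole-image montage quantified.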

The test system of data set [3] is 11β-HSD1, PPARγ, PGC-1α protein expression in 3T3-L1. The data set is described as follows: Western blot analysis during 3T3-L1 adipogenesis. Format: cell-based, murine. Summed up:
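3T3-L1 cells in non-differentiating medium, differentiating medium, differentiating medium + rosiglitazone, or differentiating medium + test compound (50 µM); sampled on days 3 and 7. Lysed in Tris/NaCl/EDTA/EGTA buffer with Triton X-100, deoxycholate, SDS, glycerol and protease/phosphatase inhibitors. 30 µg total protein loaded; tubulin used as loading control. Bands quantified; n = 3, means ± SEM.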

A further data set concerns the target T1, Human PPARγ (Homo sapiens, UniProt P37231).
T1 sequence (P37231 238-505 limits assumed): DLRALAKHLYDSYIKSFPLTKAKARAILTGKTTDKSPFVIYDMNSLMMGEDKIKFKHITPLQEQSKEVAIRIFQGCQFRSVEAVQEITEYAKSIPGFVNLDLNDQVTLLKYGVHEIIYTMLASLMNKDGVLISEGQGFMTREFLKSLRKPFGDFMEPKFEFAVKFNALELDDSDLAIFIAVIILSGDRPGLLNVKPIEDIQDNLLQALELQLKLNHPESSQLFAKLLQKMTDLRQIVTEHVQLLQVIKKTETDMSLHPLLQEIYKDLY
In words: Human PPARγ reporter antagonist assay. The class given is cell-based. The conditions noted are these: stimulation by rosiglitazone (20 nM); 40 μM to 2 nM.

A further data set has as its system 11β-HSD2. The conditions noted are these: cited from earlier work.
Data set [4] has as its system human visceral and subcutaneous preadipocytes. In words: Preadipocyte differentiation assay. The class given is cell-based. The procedure, abridged:
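Human visceral or subcutaneous preadipocytes (≤ passage 3) plated at 100,000 cells/well and grown to confluency. Day 0: induction medium ± hydrocortisone hemisuccinate (50 µg/mL) plus vehicle (0.2% DMSO), rosiglitazone (2 µM) or test compound (50, 100 µM); non-differentiating medium as control. Differentiation medium plus treatment from 48 h, refreshed every 48–72 h for 9–14 days. Fixed in 10% buffered formaldehyde; Oil Red O relatively quantified.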

The next data set concerns the target T2, Human GR (Homo sapiens, UniProt P04150).
T2 sequence (P04150 1-777): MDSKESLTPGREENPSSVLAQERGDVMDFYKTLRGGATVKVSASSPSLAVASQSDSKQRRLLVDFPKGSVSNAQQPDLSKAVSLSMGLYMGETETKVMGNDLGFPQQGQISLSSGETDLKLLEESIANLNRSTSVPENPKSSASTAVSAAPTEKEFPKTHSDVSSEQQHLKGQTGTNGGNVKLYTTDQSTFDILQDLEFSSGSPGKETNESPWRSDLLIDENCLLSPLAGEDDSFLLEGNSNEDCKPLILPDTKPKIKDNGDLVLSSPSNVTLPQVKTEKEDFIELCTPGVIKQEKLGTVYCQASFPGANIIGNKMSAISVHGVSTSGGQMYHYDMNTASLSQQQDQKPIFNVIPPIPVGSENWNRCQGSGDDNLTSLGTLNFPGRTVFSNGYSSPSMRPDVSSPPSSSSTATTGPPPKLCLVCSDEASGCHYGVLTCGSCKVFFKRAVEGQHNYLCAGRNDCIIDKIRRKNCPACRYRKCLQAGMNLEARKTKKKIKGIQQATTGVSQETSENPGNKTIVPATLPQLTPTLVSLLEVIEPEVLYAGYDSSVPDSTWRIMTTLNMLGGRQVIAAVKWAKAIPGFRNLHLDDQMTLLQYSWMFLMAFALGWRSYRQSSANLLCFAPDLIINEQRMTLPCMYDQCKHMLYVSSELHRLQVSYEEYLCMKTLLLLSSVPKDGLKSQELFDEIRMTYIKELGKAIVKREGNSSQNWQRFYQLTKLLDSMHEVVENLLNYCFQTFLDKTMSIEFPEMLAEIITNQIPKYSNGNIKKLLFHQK
The data set is described as follows: Human glucocorticoid receptor. Format: cell-based. The conditions noted are these: transiently GR-transfected MDA-MB-231 cells, 100 nM dexamethasone, 50 μM CA. The procedure, abridged:
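MDA-MB-231 cells transiently transfected, via Lipofectin, with a GR response element–luciferase reporter or a negative-control reporter. Seeded at 5000 cells/well for 12 h at 37 °C, then switched to phenol red–free DMEM with 2% charcoal-stripped FBS. Test compound (50 µM) or DMSO added 1 h before 100 nM dexamethasone induction; 4 h treatment. Luciferase luminescence read; n = 3, means ± SEM.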

The test system of data set [5] is 11β-HSD1 in J774.1 macrophage. The conditions noted are these: LPS activated murine J774.1 macrophage; cited from earlier work.
The next data set relates to 3T3-L1. The data set is described as follows: Cytotoxicity assay. Format: cell-based, murine. The conditions noted are these: 3T3-L1; tested concentrations up to 1mM.

Structures are written as SMILES. “Also recorded” adds a separate entry of the source.

Sequence of Human 11β-HSD1 (P28845 24-292 C272S): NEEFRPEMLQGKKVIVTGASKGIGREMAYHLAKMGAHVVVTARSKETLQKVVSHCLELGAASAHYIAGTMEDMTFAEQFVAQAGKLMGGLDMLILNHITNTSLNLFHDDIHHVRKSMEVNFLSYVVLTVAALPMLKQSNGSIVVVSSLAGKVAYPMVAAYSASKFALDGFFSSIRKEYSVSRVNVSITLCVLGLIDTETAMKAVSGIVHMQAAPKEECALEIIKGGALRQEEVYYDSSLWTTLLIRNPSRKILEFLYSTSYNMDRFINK

Usually EC50 stands for the concentration giving half of the maximal effect. Higher therefore signals lower potency in that assay. Regarding `CC1=CC[C@@]2(C[C@@H]1O)[C@H](C(=O)O)CC[C@H]2C(C)C` [Compound 7], the EC50 at 72 h in “Cytotoxicity assay” is over 500 µM.
Consider `C=C1CC[C@]2(C[C@@H]1O)[C@H](C)CC[C@@H]2C(=O)O` [Compound 16], for which, in the data set “Cytotoxicity assay”, the EC50 at 72 h was over 500 µM. On Human 11β-HSD1, the “activity relative to compound 15” value was “five-fold less activity”.
`CC1=CC[C@@]2(C[C@@H]1O)[C@@H](C(=O)O)CC[C@H]2C1CCCCC1` [Compound 20]: the solubility properties result in “Solubility” was “acceptable and similar to CA”. This molecule registered an EC50 at 72 h in the data set “Cytotoxicity assay” of over 500 µM. Besides, the “increase of potency over CA” value at Human 11β-HSD1 is recorded as “three-fold increase of potency; also recorded: three-fold increase in potency”.
With `C=C1CC[C@@]2(C(OC)[C@@H]1O)[C@@H](C(=O)O)CC[C@H]2C(C)C` (stereo partly shown) [Compound 13], in “Cytotoxicity assay”, the EC50 at 72 h was over 500 µM.
As for `CC1=CC[C@@]2(C[C@H]1O)[C@@H](C(C)C)CC[C@H]2C(=O)O` (single isomer, unassigned) [ent-1, (−)-Colletoic Acid], the EC50 at 72 h in “Cytotoxicity assay” is over 500 µM.
The molecule `CC1=CC[C@@]2(C[C@@H]1O)[C@@H](C(N)=O)CC[C@H]2C(C)C` [Compound 6] returned an EC50 at 72 h in “Cytotoxicity assay” of over 500 µM.
In the case of `CC1=CC[C@@]2(CC1=O)[C@@H](C(=O)O)CC[C@H]2C(C)C` [Compound 9], the half-maximal effective concentration (EC50) at 72 h in the data set “Cytotoxicity assay” was over 500 µM.
As to `CC1(C)[C@@H](OC(=O)CCC(=O)O)CC[C@]2(C)[C@H]3C(=O)C=C4[C@@H]5C[C@@](C)(C(=O)O)CC[C@]5(C)CC[C@@]4(C)[C@]3(C)CC[C@@H]12` [Compound 4, carbenoxolone, reference compound], the EC50 at 72 h in the data set “Cytotoxicity assay” was over 500 µM.
With `COC(=O)[C@H]1CC[C@@H](C(C)C)[C@@]12CC=C(C)[C@@H](O)C2` [Compound 5], in “Cytotoxicity assay”, the EC50 at 72 h is over 500 µM.
`CC1=CC[C@@]2([C@H](O)C1)[C@@H](C(=O)O)CC[C@H]2C(C)C` [Compound 10] showed a concentration giving a half-maximal response (EC50) at 72 h in “Cytotoxicity assay” of over 500 µM.
`CC1=CC[C@@]2([C@H](O)C1)[C@@H](C(=O)O)CC[C@H]2C1CCCCC1` [Compound 18] had an EC50 at 72 h in “Cytotoxicity assay” of over 500 µM.
On to `CC(C)[C@@H]1CC[C@H](C(=O)O)[C@]12C[C@@H](O)[C@@](C)(O)[C@@H](O)C2` [Compound 12], for which the EC50 at 72 h in the data set “Cytotoxicity assay” is over 500 µM.
Take `CC1=CC[C@@]2(C[C@@H]1O)[C@@H](C(=O)O)CC[C@H]2C(C)C` [Compound 1, (+)-colletoic acid]: the “effect on adipogenesis when added after day 3” value in the data set with 3T3-L1 preadipocytes (3T3-L1) was “little to no significant effect”. The “inhibition of adipogenesis (Oil Red O staining)” value in the data set with 3T3-L1 preadipocytes (3T3-L1, 7 days, compound added at induction, CA 50–100 μM) was “clearly inhibited adipogenesis”. The “lipid droplets (LipidTox) compared to NDM control cells” value with 3T3-L1 preadipocytes (3T3-L1, CA 50 μM) is on record as “no significant difference”. The “FABP4 and FASN mRNA expression, lower than in differentiated control cells” value in [1] (3T3-L1) is reported as “at least 10 fold”. Also, the “PGC-1α mRNA expression, differentiated control cells versus CA-treated cells” value in [1] (3T3-L1) was “at least ten-fold greater”. Also, in data set [1] (3T3-L1, day 1–2, vs differentiated control), the “C/EBPα, β and δ mRNA expression” value is given as “significant reduction”. Moreover, the “PPARγ and PGC-1α mRNA expression level” value in data set [1] (3T3-L1, vs differentiated cells) was “greatly reduced”. Also, the “11β-HSD1 mRNA expression” value in [1] (3T3-L1, vs differentiated control cells) is “reduced”. In addition, the “mitochondrial mass (mitochondrial tracker mean intensity)” value with 3T3-L1 cells was “less mitochondrial mass”. Also, in [2], the “global protein synthesis compared to DMSO control” value is “No significant changes”. Besides, the “PGC-1α, 11β-HSD1 and PPARγ protein expression” value in data set [3] (3T3-L1, day 3, CA 50 μM) is on record as “No significant change”; in data set [3] (3T3-L1, day 7, CA 50 μM) it was “down-regulation”. Moreover, the PPARγ antagonistic activity entry on Human PPARγ was “no quantifiable PPARγ antagonistic activity”. Also, the 11β-HSD2 inhibition entry in the data set with 11β-HSD2 is reported as “no observable 11β-HSD2 inhibition”. For the same molecule, in [4] (human preadipocytes), the “effect when added at day 3 after induction” value is on record as “no quantifiable effect”. For the same molecule, the “inhibition of adipogenesis in human preadipocytes” value in data set [4] (human visceral and subcutaneous preadipocytes, 10–14 days, CA 50–100 μM) is “modest inhibition of adipogenesis”. Also, the GR activation entry on Human GR is recorded as “did not inhibit GR activation”. In addition, in data set [5], the “conversion of [3H]-cortisone to [3H]-cortisol” value is “inhibits the conversion”. Further, the half-maximal effective concentration (EC50) at 72 h in “Cytotoxicity assay” was over 500 µM. Also, the “cytotoxicity (cell viability)” value with 3T3-L1 is “no cytotoxicity”.
Regarding `CC(=O)O[C@@H]1C[C@@](C)(O)CC[C@]12[C@@H](C(=O)O)CC[C@H]2C(C)C` [Compound 11], in “Cytotoxicity assay”, the EC50 at 72 h is over 500 µM.
`CC(=O)O[C@H]1C[C@]2(CC=C1C)[C@@H](C(=O)O)CC[C@H]2C(C)C` [Compound 8] had an EC50 at 72 h in “Cytotoxicity assay” of over 500 µM.
Same read-out and setting: to `C=C1CC[C@@]2(C[C@@H]1OC(C)=O)[C@@H](C(=O)O)CC[C@H]2C(C)C` [Compound 14] belongs over 500 µM; to `C=C1CC[C@@]2(C[C@@H]1O)[C@@H](C(=O)O)CC[C@H]2C(C)C` [Compound 15], over 500 µM.
On to `CC1=CC[C@@]2(C=C1)[C@@H](C(=O)O)CC[C@H]2C1CCCCC1` [Compound 19], for which, in “Solubility”, the solubility properties entry was “acceptable and similar to CA”.
